Shown are actives, neighbours in structure and some others; about 27% of the full set was active somewhere.
CYP2C9 inh: blockers of cytochrome P450 2C9 activity – biochemical, luminescence, ADME assay, primary screen | P11712 | CYP2C9 Supersomes, luciferin-H conversion | inhibition, % at 5 µM | hit rate 20% among 96,000 | AID 777, 2007;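 active = blocking of liver enzyme CYP2C9 beyond about 50% at 5 µM, limit read from the data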
Cav32 inh: Cav3.2 calcium influx blockers – cell-based, Fluo-4 calcium fluorescence, FDSS, MLSMR library, primary screen. Voltage-dependent T-type calcium channel subunit alpha-1H (Homo sapiens), O95180. Cav3.2-expressing cells; active compounds read low. B-score at 10 µM. hit rate 4% among 100,000. AID 449739, 2010;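 active = single-dose well whose peak fluorescence ratio is a statistical outlier from its plate by either plate-standardised score or position-corrected B-score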
Target sequence (O95180 whole entry, looked up): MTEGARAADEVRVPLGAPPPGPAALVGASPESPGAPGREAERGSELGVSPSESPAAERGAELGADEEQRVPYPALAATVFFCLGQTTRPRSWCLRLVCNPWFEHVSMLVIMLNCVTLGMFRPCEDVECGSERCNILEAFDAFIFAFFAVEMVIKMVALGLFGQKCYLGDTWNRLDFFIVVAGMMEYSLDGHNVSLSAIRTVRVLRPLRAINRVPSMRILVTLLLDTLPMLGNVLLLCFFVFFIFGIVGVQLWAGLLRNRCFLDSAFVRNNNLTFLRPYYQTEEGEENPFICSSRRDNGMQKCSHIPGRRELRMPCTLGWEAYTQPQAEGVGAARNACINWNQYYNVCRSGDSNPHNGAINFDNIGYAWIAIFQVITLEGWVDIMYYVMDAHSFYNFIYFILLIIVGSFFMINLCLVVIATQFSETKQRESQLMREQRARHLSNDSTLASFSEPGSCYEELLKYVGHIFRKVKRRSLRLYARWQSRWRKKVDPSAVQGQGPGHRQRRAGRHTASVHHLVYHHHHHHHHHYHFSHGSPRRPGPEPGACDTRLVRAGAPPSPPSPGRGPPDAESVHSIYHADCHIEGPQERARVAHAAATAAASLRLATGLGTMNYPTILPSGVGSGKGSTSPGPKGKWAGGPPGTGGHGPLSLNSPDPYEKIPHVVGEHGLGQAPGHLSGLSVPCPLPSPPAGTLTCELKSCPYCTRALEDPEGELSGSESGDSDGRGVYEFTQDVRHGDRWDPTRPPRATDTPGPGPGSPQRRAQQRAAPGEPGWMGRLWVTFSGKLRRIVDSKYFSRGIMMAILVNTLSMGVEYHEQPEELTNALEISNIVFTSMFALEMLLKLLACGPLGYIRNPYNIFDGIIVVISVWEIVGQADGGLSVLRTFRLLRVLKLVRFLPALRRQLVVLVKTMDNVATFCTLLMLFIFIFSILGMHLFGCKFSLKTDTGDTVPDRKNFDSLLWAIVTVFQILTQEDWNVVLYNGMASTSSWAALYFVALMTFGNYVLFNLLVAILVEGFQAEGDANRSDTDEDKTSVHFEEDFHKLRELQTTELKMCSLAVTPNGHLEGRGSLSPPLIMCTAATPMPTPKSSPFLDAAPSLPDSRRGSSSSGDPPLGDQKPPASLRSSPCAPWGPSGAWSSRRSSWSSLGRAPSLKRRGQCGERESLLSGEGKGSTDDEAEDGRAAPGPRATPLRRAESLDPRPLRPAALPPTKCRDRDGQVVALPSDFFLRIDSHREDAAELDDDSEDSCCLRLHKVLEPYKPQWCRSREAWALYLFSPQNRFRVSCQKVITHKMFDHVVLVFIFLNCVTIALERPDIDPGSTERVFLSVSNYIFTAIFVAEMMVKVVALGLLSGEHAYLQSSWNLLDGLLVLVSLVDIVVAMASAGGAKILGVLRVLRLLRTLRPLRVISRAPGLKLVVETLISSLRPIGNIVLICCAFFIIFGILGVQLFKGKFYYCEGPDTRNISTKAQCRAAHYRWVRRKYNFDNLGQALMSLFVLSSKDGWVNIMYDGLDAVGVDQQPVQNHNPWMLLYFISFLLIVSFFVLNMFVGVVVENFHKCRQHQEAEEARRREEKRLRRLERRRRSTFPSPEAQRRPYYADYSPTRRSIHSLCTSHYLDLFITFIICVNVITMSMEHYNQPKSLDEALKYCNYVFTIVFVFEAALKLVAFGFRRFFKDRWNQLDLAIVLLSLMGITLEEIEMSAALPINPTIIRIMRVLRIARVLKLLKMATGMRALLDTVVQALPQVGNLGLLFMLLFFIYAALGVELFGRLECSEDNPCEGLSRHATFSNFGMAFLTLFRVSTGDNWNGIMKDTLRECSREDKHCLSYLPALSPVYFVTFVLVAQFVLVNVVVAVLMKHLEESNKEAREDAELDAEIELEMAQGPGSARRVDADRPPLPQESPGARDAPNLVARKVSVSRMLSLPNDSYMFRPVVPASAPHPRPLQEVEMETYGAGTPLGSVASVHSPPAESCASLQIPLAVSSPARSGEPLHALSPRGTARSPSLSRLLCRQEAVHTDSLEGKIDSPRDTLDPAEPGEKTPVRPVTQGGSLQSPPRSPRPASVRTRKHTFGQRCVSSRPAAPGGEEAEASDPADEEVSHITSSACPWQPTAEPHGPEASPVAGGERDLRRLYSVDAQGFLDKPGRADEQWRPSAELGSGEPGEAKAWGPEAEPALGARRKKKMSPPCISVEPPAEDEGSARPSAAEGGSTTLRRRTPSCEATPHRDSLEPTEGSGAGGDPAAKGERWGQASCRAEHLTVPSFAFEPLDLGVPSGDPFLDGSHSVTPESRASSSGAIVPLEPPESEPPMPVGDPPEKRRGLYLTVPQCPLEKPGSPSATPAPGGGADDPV
CYP2C9 activ: human CYP2C9 activators, primary screen, biochemical, luminescence; hit rate 1.4% among 96,000; AID 1024, 2008; Cytochrome P450 2C9 (Homo sapiens), P11712; recombinant CYP2C9, luciferin-H conversion; active compounds read high; factor 1 = untreated enzyme, 0 = blocked; activation factor at 5 µM;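 active = activation factor of 2 or more for CYP2C9 at a 5 µM dose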;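 also: 0 = sulfaphenazole-blocked wells and 1 = vehicle-only wells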
CYP2C19 inh: blockers of cytochrome P450 2C19 activity – biochemical, luminescence, ADME assay, primary screen | P33261 | CYP2C19 Supersomes, luciferin-H EGE luminescence, 30 min | inhibition, % at 5 µM | hit rate 21% among 96,000;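 active = CYP2C19 inhibition above a set limit at 5 µM in the primary screen, cut at about 50% in these data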;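 also: plate controls were negative control wells for no effect and 2.5 mM tranylcypromine positive control for full effect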
Rev-RRE block: HIV-1 Rev-RRE binding inhibitors, primary screen, biochemical, FRET, protein-RNA interaction. hit rate 0.79% among 97,000. inhibition, % at 8 µM. Rev peptide-RRE RNA binding;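 active = inhibition above the screen-wide mean plus 3 SD, cut at about 35% in these data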;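 also: 0% = median DMSO wells and 100% = median Neomycin B control wells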
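Material: labelled RRE RNA duplex and labelled Rev peptide / Buffer or medium: HEPES pH 7.5 salt buffer with EDTA / Compound dosing: single point, 8 µM final nominal compound concentration / Benchmarks: DMSO low control, neomycin B high control / Timing: 5 min preincubation and 15 min binding, 25 °C / Technique: FRET fluorescence readout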
CYP2C19 activ: human CYP2C19 activators, primary screen, biochemical, luminescence; AID 1025, 2008; recombinant CYP2C19, luciferin-H EGE luminescence; active compounds read high; 0 = fully inhibited enzyme, 1 = untreated enzyme; activation factor at 5 µM; 96,000 tested, under 10 active; Cytochrome P450 2C19 (Homo sapiens), P33261;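 active = activation factor of at least 2 at 5 µM in the primary screen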;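 also: 0 = wells with 2.5 mM tranylcypromine and 1 = vehicle-only wells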
Active calls of the source: *; . = not tested or not shown.

SMILES | CYP2C9 inh | Cav32 inh | CYP2C9 activ | CYP2C19 inh | Rev-RRE block | CYP2C19 activ
O=C(NC1CCCc2ccccc21)c1cccc(S(=O)(=O)N2CCN(c3ccccc3)CC2)c1 (configuration not stated) | 82* | -10* | 0.2 | 34 | 7 | 0.7
CCOC(=O)c1cccc(NC(=O)CN(c2ccc(C)cc2)S(=O)(=O)c2c(C)n[nH]c2C)c1 | 82* | -1.2 | 0.2 | 61* | 7 | 0.4
COC(=O)c1ccc(CSc2nc3c(c(=O)n2-c2ccccc2)SCC3)o1 | 86* | -1.3 | 0.1 | 48 | . | 0.5
Cc1ccc(-n2nnnc2-c2cnn(-c3ccc(F)cc3)c2C(F)(F)F)cc1 | . | -0.065 | . | . | 3 | .
COc1cc(NC(=O)C2CC(c3cccc(OC)c3OC)=NO2)cc(OC)c1OC (configuration not stated) | -37 | 1.4 | 1.4 | 61* | -2 | 0.4
COc1ccc(OC)c(S(=O)(=O)N2CCN(C34CC5CC(CC(C5)C3)C4)CC2)c1 | -24 | 0.79 | 1.2 | 16 | 7 | 0.8
Cc1cc(NC(=O)CCCC(=O)N(CC(=O)NCCc2ccccc2)Cc2ccc(F)cc2)no1 | 27 | 0.006 | 0.7 | 25 | 3 | 0.7
COc1ccc(OC)c(S(=O)(=O)Nc2c(F)cccc2F)c1 | -20 | 1.4 | 1.2 | 26 | 2 | 0.7
Cc1c(C=O)c2ccccn2c1C(=O)c1ccccc1 | 90* | -0.79 | 0.1 | 85* | 8 | 0.1
CCN1C(=O)N(c2ccc(Cl)cc2)C(C)=CC1(C)C | 11 | 0.92 | 0.9 | 26 | 1 | 0.7
O=C(NCc1cccs1)c1ccc2c(c1)OCCO2 | 6 | 0.29 | 0.9 | 4 | 11 | 1
c1cncc(-c2nc(-c3ccc4c(c3)OCO4)cs2)c1 | 37 | -1.7 | 0.6 | 69* | 4 | 0.3
CCOc1cc(C(c2c(C)[nH][nH]c2=O)c2c(C)[nH][nH]c2=O)ccc1OC(=O)c1cccc([N+](=O)[O-])c1 | 54* | 0.035 | 0.5 | 41 | 6 | 0.6
COc1ccc(-n2c(SCC(=O)Nc3ccccc3)nnc2-c2ccoc2C)cc1 | . | -1.1 | . | . | 8 | .
CCNc1nnc(CSc2nc3ccccc3s2)s1 | . | -0.12 | . | . | -6 | .
COc1ccc(-c2nnnn2CCc2ccccc2)cc1 | 71* | -0.13 | 0.3 | 98* | 2 | 0
CC(Oc1ccccc1)C(=O)N1CCC2(CC1)Oc1ccc(F)cc1C(=O)C21CC(c2ccccc2)=NO1 (configuration not stated) | . | -4* | . | . | . | .
CCC1C(=O)Nc2nc(-c3ccccc3)c(-c3ccccc3)n2N=C1C (configuration not stated) | 20 | -3 | 0.8 | -3 | 10 | 1
Cc1ccccc1OCC(=O)Nc1ccccc1N1CCCCC1 | 4 | -1.5 | 1 | 17 | 18 | 0.8
COc1cc(C2NC(=O)NC(C)=C2C(=O)OCc2ccccc2)ccc1O (configuration not stated) | 41 | -0.48 | 0.6 | 30 | . | 0.7
Cc1cc(C(=O)Nc2nnc(C(F)(F)F)s2)no1 | 54* | 1.4 | 0.5 | 18 | 3 | 0.8
CSc1ccccc1NS(=O)(=O)c1ccc2c(c1)OCCO2 | -170 | -1.7 | 2.7* | 79* | -2 | 0.2
Cc1ccccc1C(=O)N=c1sccn1C | 22 | 0.62 | 0.8 | 93* | 6 | 0.1
COc1ccc(S(=O)(=O)NCCSCc2ccccc2C)cc1Br | -98 | -4.9* | 2* | 81* | 11 | 0.2
CCOC(=O)N1CCC(NC(=O)c2cccn3c(=O)c4cc(Br)ccc4nc23)CC1 | 86* | 0.17 | 0.1 | 64* | 0 | 0.4
SMILES | CYP2C9 inh | Cav32 inh | CYP2C9 activ | CYP2C19 inh | Rev-RRE block | CYP2C19 activ
COc1cc(CN2CCN(S(=O)(=O)c3ccc(NC(C)=O)cc3)CC2)cc(OC)c1O | 35 | 1.5 | 0.6 | 10 | . | 0.9
COc1ccc(NC(=O)CCNS(=O)(=O)c2ccc(Br)s2)cc1 | 68* | -0.48 | 0.3 | 29 | -3 | 0.7
COc1ccccc1NC(=S)Nc1cccc(F)c1 | . | 0.49 | . | . | 6 | .
CSc1nc2ccc(NC(=O)CSc3nnc(N)s3)cc2s1 | 71* | 0.029 | 0.3 | 2 | 5 | 1
CC(C)(C)NS(=O)(=O)c1ccc(OCC(=O)NCCC2=CCCCC2)cc1 | 84* | -0.25 | 0.2 | 85* | 8 | 0.1
COc1ccc(CCn2c(C)cc3c(c2=O)C(c2ccc4c(c2)OCO4)C(C#N)=C(N)O3)cc1OC (configuration not stated) | 44 | 1 | 0.6 | 44 | . | 0.6
CC(=O)c1c(C)nn(CC(O)Cn2c3c(c4cc(C)ccc42)CCCC3=O)c1C (configuration not stated) | 67* | -0.14 | 0.3 | 54* | -1 | 0.5
O=C(Nc1ccccc1)N1CCCC2CCCCC21 (configuration not stated) | -1 | -0.94 | 1 | 37 | 2 | 0.6
Brc1ccc(-c2cn3c(n2)CCc2ccc4cccnc4c2-3)cc1 | 4 | 0.082 | 1 | 5 | 15 | 0.9
COc1cc(-c2nn3c(C4CCCCC4)nnc3s2)cc(OC)c1OC | 84* | 3 | 0.2 | 22 | 2 | 0.8
Cc1ccc(C(O)c2nc3ccccc3n2C(C)C)cc1 (configuration not stated) | 48 | . | 0.5 | 92* | 0 | 0.1
O=C(c1ccc(C#Cc2ccccc2)o1)N1CCN(c2ccccn2)CC1 | 56* | -0.77 | 0.4 | 15 | 3 | 0.8
CCC(=O)NS(=O)(=O)c1cccnc1Nc1ccccc1Cl | 69* | . | 0.3 | 8 | 2 | 0.9
S=C1NC(c2ccccc2)=NCN1c1ccccc1 | 65* | 0.1 | 0.4 | 95* | 6 | 0.1
Cc1ccc(-c2onc3ccc(C4(C)OCCO4)cc23)cc1 | 54* | 0.56 | 0.5 | 60* | -2 | 0.4
COc1ccc(C(=O)N(Cc2ccco2)C(C(=O)NC2CCCC2)c2ccc(O)cc2)cc1OC (configuration not stated) | 56* | -2.4 | 0.4 | 50* | -2 | 0.5
CCOC(=O)c1sc(NS(=O)(=O)c2ccc(C)cc2)nc1C | 77* | -1.9 | 0.2 | 42 | -8 | 0.6
CCOC(=O)c1ccc(NCc2nc3ccccc3n2C)cc1 | 27 | -1.5 | 0.7 | 17 | 8 | 0.8
Cc1ccc(S(=O)(=O)N2CCOCC2)cc1C(=O)OCC(=O)N1c2ccccc2NC(=O)C1(C)C | 20 | 0.73 | 0.8 | -17 | 1 | 1.2
N#CC1=C(N)C(C#N)(C#N)C(c2ccc[nH]2)C2CCCC=C12 (configuration not stated) | 32 | -0.7 | 0.7 | 21 | 63* | 0.8
Cc1nc(NC(C)C)c2cnn(CCc3ccccc3)c2n1 | 42 | 1.4 | 0.6 | 77* | 1 | 0.2

High-throughput results deposited in PubChem BioAssay by several laboratories.
